From BindingDB's records for doi:10.1021/jm201131n (Academia Sinica, 2011)

What was measured:
[1] = target: T1, Glutathione S-transferase A2 (Homo sapiens, UniProt P09210); assay: Inhibition of human GSTA2 using GSH as substrate after 3 mins by spectrophotometry
T1 sequence (P09210 whole entry): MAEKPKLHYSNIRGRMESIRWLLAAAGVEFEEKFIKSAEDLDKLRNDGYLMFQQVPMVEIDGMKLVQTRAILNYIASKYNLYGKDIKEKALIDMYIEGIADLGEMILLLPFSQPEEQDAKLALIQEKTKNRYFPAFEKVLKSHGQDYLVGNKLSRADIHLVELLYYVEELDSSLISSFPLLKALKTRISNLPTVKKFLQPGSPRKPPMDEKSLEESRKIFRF
Procedure, shortened: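 Human GST enzyme preincubated with inhibitor (0–200 μM) in 100 mM potassium phosphate pH 6.5 at 37 °C (GSTM1 at 32 ng). Reaction started with GSH (final 2 mM) and followed at 340 nm for 3 min. IC50 by nonlinear regression, mean ± SEM, n = 3. Percent inhibition at 100 μM is not corrected for glutathione conjugate formation.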

[2] = target: Glutathione S-transferase P (Homo sapiens, UniProt P09211); assay: Inhibition of human GSTP1-1 using GSH as substrate after 3 mins by spectrophotometry
Chain of Glutathione S-transferase P (P09211 whole entry): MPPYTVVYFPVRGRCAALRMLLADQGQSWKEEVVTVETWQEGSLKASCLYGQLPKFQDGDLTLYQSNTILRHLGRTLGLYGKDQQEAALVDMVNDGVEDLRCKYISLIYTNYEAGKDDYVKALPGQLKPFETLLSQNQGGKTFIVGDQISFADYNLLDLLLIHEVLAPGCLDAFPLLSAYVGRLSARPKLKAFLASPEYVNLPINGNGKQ

Row | IC50 [1] [µM] | IC50 [2] [µM] | Structure (SMILES)
1 | > 100 | > 100 | CC(=O)OCC1CC(O)[C@H](O)C(=O)C1=O (stereo partly specified)
2 | > 100 | > 100 | CC(=O)OCC1C[C@@H](O)[C@H](O)C(=O)C1=O (stereo partly specified)
3 | > 100 | > 100 | CC(=O)OCC1C[C@H](O)[C@H](O)C(=O)C1=O (stereo partly specified)
4 | > 100 | > 100 | CO[C@@H]1CC(COC(C)=O)C(=O)C(=O)[C@H]1O (stereo partly specified)
5 | > 100 | > 100 | CO[C@H]1CC(COC(C)=O)C(=O)C(=O)[C@H]1O (stereo partly specified)
6 | > 100 |  | CO[C@]1(C)O[C@H]2[C@H](O)C(C=O)CC(=O)[C@@H]2O[C@@]1(C)OC (stereo partly specified)
